# High-throughput results (PubChem BioAssay)
# This is a sample that favours compounds with a hit; in the whole collection about 3.5% have one here.
# MrgX1 antagonist: antagonists of human MrgX1 receptor, primary screen, HEK293 cells, Fluo-4 calcium flux; Mas-related G-protein coupled receptor member X1 (Homo sapiens), Q96LB2; BAM8-22 antagonism; hits give low values; B-score at 10 µM; hit rate 1.3% among 310,000; AID 588676, 2011;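 active = calcium-response B-score plate-corrected more than 3 library SD below zero, starting fluorescence within 5 deviations, no agonist response on first addition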;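 also: peak minus trough fluorescence over baseline after final BAM8-22 challenge near maximal dose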
# RGS4 pot: RGS4 potentiators or activators, primary screen, cell-based, HEK293 M3R inducible RGS4, calcium flux; carbachol calcium flux Fluo4; hits give low values; B-score at 10 µM; hit rate 0.92% among 310,000; AID 463111, 2010;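 active = B-score of the integrated calcium signal more than 4 SD below the library mean, with starting fluorescence not abnormally high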;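 also: negative B-score means reduced calcium response which marks RGS4 activation or potentiation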
#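 System: HEK293 FlpIn-TREx cells, stable M3R, doxycycline-inducible RGS4. Timing: overnight RGS4 induction, 30 min dye load 37 °C, 20 min compound RT. Also added: carbachol, ECmax concentration. Measured by: Fluo4 fluorescence kinetic imaging of calcium. Evaluation: integrated calcium ratio converted to B score.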
# MrgX1 allo act: positive allosteric modulators of MrgX1, primary screen, HEK293 cells, Fluo-4 calcium flux; FDSS; hits give high values; B-score at 10 µM; hit rate 0.63% among 310,000;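 active = plate-corrected calcium response at least 3 library SD above typical, normal starting fluorescence, not activating the receptor alone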;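 also: compound read alongside a low EC10 to EC30 dose of BAM8-22 agonist; peak minus trough fluorescence over baseline measured at the second addition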
# RGS4 block: RGS4 inhibitors, primary screen, cell-based, HEK293 M3R inducible RGS4, calcium flux. Fluo-4 calcium flux; hits give high values; triggered by carbachol at its EC20. B-score at 10 µM. hit rate 0.45% among 310,000. AID 463165, 2010;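 active = B-score, a plate-corrected calcium signal, over three deviations above library mean, with baseline fluorescence within five deviations of library mean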;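 also: RGS4 expression induced by doxycycline in cells with stable M3 receptor; B-score is computed from the integrated fluorescence ratio over baseline after carbachol; higher B-score means a larger calcium signal and so more RGS4 inhibition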
# Target sequence (P49798 whole entry, looked up): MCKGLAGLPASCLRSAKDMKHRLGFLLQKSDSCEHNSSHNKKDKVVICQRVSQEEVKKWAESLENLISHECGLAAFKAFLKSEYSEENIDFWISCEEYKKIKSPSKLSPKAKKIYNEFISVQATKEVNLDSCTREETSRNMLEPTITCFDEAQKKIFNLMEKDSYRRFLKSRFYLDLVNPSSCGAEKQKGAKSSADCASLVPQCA
# MrgX1 ag: agonists of human MrgX1 receptor, primary screen, HEK293 cells, Fluo-4 calcium flux; Mas-related G-protein coupled receptor member X1 (Homo sapiens), Q96LB2; Fluo-4 calcium fluorescence, agonist mode; hits give high values; B-score at 10 µM; hit rate 0.44% among 310,000;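 active = calcium response B-score plate-corrected fluorescence ratio at least 3 library SD, with starting fluorescence B-score inside 5 SD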
#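 Material: MrgX1-expressing HEK293 cells; input: 15,000 cells per well; doses: test compound given as first of three sequential additions; schedule: overnight plating before 1 h dye loading; technique: Fluo-4 NW calcium-flux fluorescence, kinetic read; evaluation: baseline-normalised fluorescence change ratio, B-scored; control set: plate-wise positive and negative controls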
# RGS4 inh valid: enhanced carbachol calcium response, M3R/RGS4 cells, RGS4 inhibitor project, cell-based, validation screen, HEK293 M3R/RGS4, calcium flux; shares compounds with RGS4 block; carbachol calcium Fluo-4 fluorescence; carbachol added at its EC20; 0 = buffer wells, 100 = carbachol control; calcium response, % at 10 µM; hit rate 65% among 1,700; AID 492999, 2010;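 active = duplicate-averaged calcium response above the buffer-only control mean plus 5 SD of those controls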;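 also: integrated fluorescence ratio F max minus min over baseline F0; higher response in RGS4-induced cells means RGS4 inhibition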
# RGS4 uninduced: carbachol calcium response in non-induced M3R cells, confirmation, counter-screen for RGS4 inhibitor project, cell-based, HEK293 M3R; AID 493000, 2010; carbachol calcium Fluo-4; submaximal (EC20) carbachol stimulus; buffer wells 0%, carbachol control wells 100%; hit rate 20% among 1,900; shares compounds with RGS4 block; activity (percent), % at 10 µM; call rule not given here;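 also: RGS4 induction absent so cells express M3R without RGS4; higher means more calcium signal and flags a non-specific hit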
# RGS4 inh ctr2: signal in non-induced cells without carbachol, RGS4 inhibitor counter-screen; hit rate 22% among 1,900; shares compounds with RGS4 block; HEK293 M3R/RGS4 non-induced, Fluo-4 calcium, no carbachol; normalised: buffer wells 0%, carbachol wells 100%; calcium response (agonist-mode artifact), % at 10 µM;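 active = duplicate-averaged calcium rise in uninduced cells above buffer wells' mean plus 5 SD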
# Numbers without * were called inactive; i = inactive; . = not tested or not shown.
SMILES,MrgX1 antagonist,RGS4 pot,MrgX1 allo act,RGS4 block,MrgX1 ag,RGS4 inh valid,RGS4 uninduced,RGS4 inh ctr2
COc1ccc(N2CCN(CCC(O)c3ccc4ccccc4c3)CC2)cc1 (stereo unspecified),i,i,i,i,i,.,.,.
FC(F)(F)c1ccc(N=Cc2sc(N3CCOCC3)nc2-c2ccccc2)cc1,i,i,i,5.5*,i,5.5%*,i,i
CC1CC(C)CN(C(=O)C2CCN(S(=O)(=O)N3CCC4(CC3)OCCO4)CC2)C1 (stereo unspecified),i,i,i,i,i,.,.,.
COC(=O)CSc1nc(N)c(C#N)c(-c2ccco2)c1C#N,i,i,i,i,i,.,.,.
Nc1nc(Nc2ccc(Cl)cc2)nc(NCc2ccco2)c1[N+](=O)[O-],i,i,i,i,i,.,i,i
CC(=O)OCCSc1c(-c2ccccc2)c2cc(Cl)ccc2[nH]c1=O,i,i,i,4.8*,i,14%*,i,i
CCN(CC)c1nc(N)c2c(N)nc3c(c2c1C#N)CC(c1ccccc1)O3 (stereo unspecified),i,i,i,5.3*,i,18%*,i,i
O=C(COc1ccc(F)cc1)Nc1c(C(=O)N2CCC(N3CCCCC3)CC2)oc2ccccc12,i,i,i,i,i,.,.,.
Cc1ccccc1OCCNc1cc(N2CCCCC2)ccc1[N+](=O)[O-],i,i,i,i,i,i,i,i
CC1=C(CO)C(=O)OC([C@@H](C)C2CC[C@H]3C4C[C@H]5O[C@]56[C@@H](O)C=CC(=O)[C@]6(C)C4CC[C@]23C)C1 (stereo partly specified),i,i,i,13*,i,32%*,i,i
COc1ccccc1-c1c(-c2ccc(O)cc2O)n[nH]c1C(F)(F)F,i,i,i,11*,i,40%*,33%*,i
COc1cc(C(C[N+](=O)[O-])c2c(-c3ccccc3)cc3ccccn23)cc(OC)c1OC (stereo unspecified),i,i,i,i,i,.,i,i
CS(=O)(=O)N(CCc1ccccc1)CC(=O)Nc1ccc(OCc2ccccc2)cc1,i,i,i,i,i,.,.,.
COc1ccc(N(CC(=O)NCCC2=CCCCC2)S(=O)(=O)c2c(C)[nH]c(=O)[nH]c2=O)cc1,i,i,i,i,i,.,.,.
CC[n+]1ccc(C(=O)NCc2ccccc2)cc1,i,i,i,i,i,.,.,.
COC1=NS(=O)(=O)c2ccccc21,i,i,i,i,i,.,.,.
Cc1cc(-n2c(C)cc(C(=O)COc3ccccc3[N+](=O)[O-])c2C)no1,i,i,i,5.1*,i,i,i,i
N#Cc1c(-c2ccccc2)c(-c2ccccc2)nn(CC(=O)NNC(=O)Nc2ccc(Cl)cc2)c1=O,i,i,i,i,i,.,i,i
CCN(CC)c1ccc(NC(=O)c2ccc3c(c2)OCO3)cc1,i,i,i,i,i,.,.,.
O=c1c2ccccc2sn1-c1ccc(S(=O)(=O)N2CCCC2)cc1,i,i,i,i,i,.,.,.
O=C(NC1CCCCCC1)c1ccco1,i,i,i,i,i,.,.,.
